# Measured values reported in paper PMC3053384 (Pediatric blood & cancer, 2010).
# Like-named read-outs stand apart in the source and are kept apart here. Marks after values point to notes of the source that are not given here.
# How the values were obtained:
# [1] = Pediatric phase 1 trial: toxicity, DLT and MTD; format: in vivo, human; settings: for No. of patients with DLT: first course; for No. of courses with Grade 3 Anemia / No. of courses with Grade 3 Lymphopenia / No. of courses with Grade 3 Neutropenia / No. of courses with Grade 3 Thrombocytopenia / No. of courses with Grade 4 Anemia / No. of courses with Grade 4 Lymphopenia / No. of courses with Grade 4 Thrombocytopenia / No. of courses with Grade 4 Neutropenia: independent of frequency or attribution; for No. of courses with Grade 4 Neutropenia: dose-limiting
# [2] = test system: recurrent or refractory solid tumors; test: Pediatric phase 1 trial: tumor response; format: in vivo, human
# Method in brief: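 Children with recurrent or refractory solid tumors received the test compound as a 1-hour IV infusion on days 1, 8 and 15 of each 28-day course, at 5, 7, 9 or 12 mg/m2/dose. The compound was diluted in 5% dextrose in water to a final ≤ 150 μg/mL. Patients with haematologic DLT continued at the next lower dose level. Radiographic response was assessed by NCI RECIST.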
# [3] = Pediatric phase 1 trial: plasma pharmacokinetics after first dose; design: species or system human; settings: in vivo
# [4] = biological target: kinesin spindle protein (KSP/HsEg5); settings: read-out: binding constant, Ki; cited from earlier work
# [5] = test system: Ewing sarcoma, Wilms tumor, glioblastoma, rhabdoid tumor and acute lymphoblastic leukemia xenografts; settings: cited from earlier work
# [6] = test system: adult tumors (breast, ovarian and other cancers); settings: 18 mg/m^2 once every 21 days; cited from earlier work
# [7] = cited from earlier work
# [8] = 12 mg/m^2 dose level, of 6 evaluable
# [9] = Course 1 (19 courses), non-dose-limiting, related to protocol therapy
# [10] = Courses 2-7 (15 courses), non-dose-limiting, related to protocol therapy
compound,measurement,setting,value
"Cc1ccc(C(=O)N(CCCN)[C@@H](c2nc3cc(Cl)ccc3c(=O)n2Cc2ccccc2)C(C)C)cc1 [ispinesib, Ispinesib]",No. of patients with DLT,"[1]; 5 mg/m^2/dose, 3 evaluable patients",0
same,No. of patients with DLT,"[1]; 9 mg/m^2/dose, 6 evaluable patients",1
same,No. of patients with DLT,"[1]; 12 mg/m^2/dose, 6 evaluable patients",3
same,patients with dose-limiting hyperbilirubinemia (grade 3),[1]; [8],1/6
same,patients with dose-limiting neutropenia (grade 4),[1]; [8],2/6
same,pediatric MTD higher than recommended adult phase II dose,[1]; 9 vs 7 mg/m^2/dose,~30%
same,No. of courses with Grade 3 Anemia,[1]; Course 1 (19 courses),1
same,No. of courses with Grade 3 Lymphopenia,[1]; Course 1 (19 courses),2
same,No. of courses with Grade 3 Neutropenia,[1]; Course 1 (19 courses),5
same,No. of courses with Grade 3 Thrombocytopenia,[1]; Course 1 (19 courses),1
same,No. of courses with Grade 4 Anemia,[1]; Course 1 (19 courses),0
same,No. of courses with Grade 4 Lymphopenia,[1]; Course 1 (19 courses),1
same,No. of courses with Grade 4 Thrombocytopenia,[1]; Course 1 (19 courses),0
same,No. of courses with Grade 4 Neutropenia,[1]; Course 1 (19 courses),3 ^*
same,"No. of courses with ALT toxicity, Grade 3",[1]; [9],1
same,"No. of courses with ALT toxicity, Grades 1 and 2",[1]; [9],3
same,"No. of courses with AST toxicity, Grade 3",[1]; [9],1
same,"No. of courses with AST toxicity, Grades 1 and 2",[1]; [9],2
same,"No. of courses with Alkaline phosphatase toxicity, Grade 3",[1]; [9],0
same,"No. of courses with Alkaline phosphatase toxicity, Grades 1 and 2",[1]; [9],2
same,"No. of courses with Constipation, Grade 3",[1]; [9],0
same,"No. of courses with Constipation, Grades 1 and 2",[1]; [9],2
same,"No. of courses with Diarrhea, Grade 3",[1]; [9],0
same,"No. of courses with Diarrhea, Grades 1 and 2",[1]; [9],2
same,"No. of courses with Electrolyte abnormality, Grade 3",[1]; [9],0
same,"No. of courses with Electrolyte abnormality, Grades 1 and 2",[1]; [9],4
same,"No. of courses with Fatigue, Grade 3",[1]; [9],0
same,"No. of courses with Fatigue, Grades 1 and 2",[1]; [9],3
same,"No. of courses with Hyperbilirubinemia, Grade 3",[1]; [9],1
same,"No. of courses with Hyperbilirubinemia, Grades 1 and 2",[1]; [9],1
same,"No. of courses with Hypoalbuminemia, Grade 3",[1]; [9],0
same,"No. of courses with Hypoalbuminemia, Grades 1 and 2",[1]; [9],3
same,"No. of courses with Nausea, Grade 3",[1]; [9],0
same,"No. of courses with Nausea, Grades 1 and 2",[1]; [9],4
same,"No. of courses with Vomiting, Grade 3",[1]; [9],0
same,"No. of courses with Vomiting, Grades 1 and 2",[1]; [9],3
same,No. of courses with Grade 3 Anemia,[1]; Courses 2-7 (15 courses),0
same,No. of courses with Grade 3 Lymphopenia,[1]; Courses 2-7 (15 courses),2
same,No. of courses with Grade 3 Neutropenia,[1]; Courses 2-7 (15 courses),1
same,No. of courses with Grade 3 Thrombocytopenia,[1]; Courses 2-7 (15 courses),0
same,No. of courses with Grade 4 Anemia,[1]; Courses 2-7 (15 courses),0
same,No. of courses with Grade 4 Lymphopenia,[1]; Courses 2-7 (15 courses),0
same,No. of courses with Grade 4 Thrombocytopenia,[1]; Courses 2-7 (15 courses),0
same,No. of courses with Grade 4 Neutropenia,[1]; Courses 2-7 (15 courses),1 ^*
same,"No. of courses with ALT toxicity, Grades 1 and 2",[1]; [10],0
same,"No. of courses with AST toxicity, Grades 1 and 2",[1]; [10],0
same,"No. of courses with Alkaline phosphatase toxicity, Grades 1 and 2",[1]; [10],0
same,"No. of courses with Constipation, Grades 1 and 2",[1]; [10],0
same,"No. of courses with Diarrhea, Grades 1 and 2",[1]; [10],0
same,"No. of courses with Electrolyte abnormality, Grades 1 and 2",[1]; [10],0
same,"No. of courses with Fatigue, Grades 1 and 2",[1]; [10],1
same,"No. of courses with Hyperbilirubinemia, Grades 1 and 2",[1]; [10],0
same,"No. of courses with Hypoalbuminemia, Grades 1 and 2",[1]; [10],0
same,"No. of courses with Nausea, Grades 1 and 2",[1]; [10],1
same,"No. of courses with Vomiting, Grades 1 and 2",[1]; [10],1
same,maximum tolerated dose (MTD) and recommended phase II dose,"[1]; children with solid tumors, 1-hour iv infusion weekly x 3 every 28 days",9 mg/m^2/dose
same,primary dose-limiting adverse events,[1]; pediatric patients,neutropenia and hepatotoxicity
same,reversibility of neutropenia,[1]; pediatric patients,rapidly reversible
same,tolerability,"[1]; pediatric patients, 9 mg/m^2/dose weekly x 3 every 28 days",well tolerated
same,tolerability,"[1]; pediatric patients, 5-12 mg/m^2/dose weekly x 3 every 28 days",generally well tolerated
same,complete courses of therapy with stable disease,"[2]; 7 mg/m^2 dose level, ependymoblastoma",7 courses
same,complete courses of therapy with stable disease,"[2]; 9 mg/m^2 dose level, alveolar soft part sarcoma",5 courses
same,complete courses of therapy with stable disease,"[2]; 12 mg/m^2 dose level, anaplastic astrocytoma",4 courses
same,objective tumor responses,[2]; 24 pediatric patients evaluable for response,no objective tumor responses
same,dose dependence of terminal t1/2,[3]; human,independent of dose
same,"volume of distribution at steady state (Vss), median",[3]; human,84 L/m^2
same,"volume of distribution at steady state (Vss), range",[3]; human,23-193 L/m^2
same,Clearance,"[3]; human, 5 mg/m2",5.3 L/hr/m^2
same,Cmax,"[3]; human, 5 mg/m2, Cmax",145 ng/mL
same,half-life,"[3]; human, 5 mg/m2, t1/2",9 h
same,half-life,"[3]; human, 7 mg/m2, t1/2",14 h
same,Clearance,"[3]; human, 12 mg/m2",13.5 L/hr/m^2
same,Vss,"[3]; human, 12 mg/m2",193 L/m^2
same,Cmax,"[3]; human, 12 mg/m2, Cmax",149 ng/mL
same,half-life,"[3]; human, 12 mg/m2, t1/2",13 h
same,Cmax,"[3]; human, iv, 5 mg/m2, Cmax",86 ng/mL
same,half-life,"[3]; human, iv, 5 mg/m2, t1/2",44 h
same,Cmax,"[3]; human, iv, 7 mg/m2, Cmax",244 ng/mL
same,half-life,"[3]; human, iv, 7 mg/m2, t1/2",32 h
same,Cmax,"[3]; human, iv, 12 mg/m2, Cmax",204 ng/mL
same,half-life,"[3]; human, iv, 12 mg/m2, t1/2",8 h
same,half-life,"[3]; human, terminal elimination half-life (t1/2), median",16 h
same,half-life,"[3]; human, terminal elimination half-life (t1/2), range",8 to 44 h
same,Clearance,[3]; 5 mg/m2,3.0 L/hr/m^2
same,Clearance,[3]; 7 mg/m2,1.2 L/hr/m^2
same,Vss,[3]; 7 mg/m2,51 L/m^2
same,Clearance,[3]; 12 mg/m2,7.1 L/hr/m^2
same,Vss,[3]; 12 mg/m2,83 L/m^2
same,Ki,[4],0.6 nM
same,in vivo anti-tumor activity,[5],high level of in vivo anti-tumor activity
same,activity in other adult tumor indications,[6],No significant activity
same,maximum tolerated dose (MTD),"[7]; adult patients with breast cancer, day 1 and day 15 every 28 days",12 mg/m^2
same,maximum tolerated dose (MTD),"[7]; adult patients with solid tumors, day 1, 2 and 3 every 21 days",6 mg/m^2
same,maximum tolerated dose (MTD),"[7]; adult patients with solid tumors, weekly x 3 every 28 days",7 mg/m^2/dose
same,maximum tolerated dose (MTD),"[7]; adults with acute leukemia, days 1, 2 and 3 every 21 days",10 mg/m^2/dose
same,recommended adult phase II dose,"[7]; adults, weekly x 3 every 28 days",7 mg/m^2/dose
